From publication PMC3530835 (Journal of medicinal chemistry, 2012)
≈ marks a conversion by molar mass, not a printed value. One block for each compound: values may come before it.

Experiments:
PfGluPho (PfG6PD) [1] = molecular target: T1, PfGluPho (PfG6PD) (Plasmodium falciparum, UniProt Q8IKU0); assay: PfGluPho primary dose response assay, resazurin/diaphorase-coupled; assay type: biochemical; settings: for Decrease in potency relative to 5a: vs. 5a, Table 2
T1 sequence (Q8IKU0 1-910): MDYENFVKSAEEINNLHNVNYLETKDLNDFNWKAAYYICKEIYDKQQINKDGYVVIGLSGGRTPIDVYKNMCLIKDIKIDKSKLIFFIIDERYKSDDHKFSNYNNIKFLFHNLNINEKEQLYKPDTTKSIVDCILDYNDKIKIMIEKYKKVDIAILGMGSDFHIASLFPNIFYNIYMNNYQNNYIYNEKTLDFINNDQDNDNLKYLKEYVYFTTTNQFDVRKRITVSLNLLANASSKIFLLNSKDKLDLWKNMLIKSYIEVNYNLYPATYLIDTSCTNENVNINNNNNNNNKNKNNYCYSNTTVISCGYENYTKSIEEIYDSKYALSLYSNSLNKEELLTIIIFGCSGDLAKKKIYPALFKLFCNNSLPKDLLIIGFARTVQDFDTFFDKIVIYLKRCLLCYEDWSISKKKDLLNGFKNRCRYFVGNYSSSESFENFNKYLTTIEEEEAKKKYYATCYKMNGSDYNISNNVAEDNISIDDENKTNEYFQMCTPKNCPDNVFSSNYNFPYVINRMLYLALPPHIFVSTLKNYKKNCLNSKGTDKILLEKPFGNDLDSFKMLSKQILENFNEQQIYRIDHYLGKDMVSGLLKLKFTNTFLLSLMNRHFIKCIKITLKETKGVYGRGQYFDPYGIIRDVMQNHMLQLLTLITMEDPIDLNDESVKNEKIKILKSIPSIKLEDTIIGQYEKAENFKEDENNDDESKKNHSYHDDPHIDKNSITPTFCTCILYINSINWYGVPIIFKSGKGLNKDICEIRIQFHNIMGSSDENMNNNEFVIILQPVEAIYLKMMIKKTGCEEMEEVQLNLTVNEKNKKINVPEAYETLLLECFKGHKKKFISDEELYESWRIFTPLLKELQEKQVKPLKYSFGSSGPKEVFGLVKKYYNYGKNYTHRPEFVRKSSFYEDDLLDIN

hG6PD = hG6PD (Homo sapiens, UniProt P11413); assay: hG6PD counter screen; assay type: biochemical; settings: Figure 3
P. falciparum = P. falciparum in culture; assay type: cell-based; settings: Plasmodium falciparum, read-out: IC50 against P. falciparum in culture
In short: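 Chloroquine-sensitive 3D7 and chloroquine-resistant Dd2 blood-stage strains. Infected RBCs seeded at 0.25% parasitemia (>70% rings) and 1.25% hematocrit in hypoxanthine-free medium, with varying test compound concentrations and a chloroquine control. Incubated 72 hours. Growth was read as 3H-hypoxanthine incorporation, and IC50 was derived by non-linear regression.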

Chemical stability = assay type: physicochemical; settings: 10 μM, 1% DMSO, 5 equivalents of GSH, PBS pH 7.4, 23 °C, duration of the study
Aqueous solubility = assay type: physicochemical
PfGluPho = PfGluPho (Plasmodium falciparum, UniProt Q8IKU0); assay: Mechanism of inhibition; assay type: biochemical
In short: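 Test compound, titrated in DMSO, and G6P or NADP+ varied together. Substrate solution final: 3.3 mM MgCl2, 1 mM TCEP, 0.05 M Tris, plus 5 μM NADP+ (G6P titration) or 25 μM G6P (NADP+ titration). Reaction started with PfGluPho (final 0.2 μg/mL) in 0.005% Tween 20. NADPH fluorescence (ex340/em460) monitored over 10 min; initial slopes taken.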

PfGluPho (PfG6PD) [2] = molecular target: T1, PfGluPho (PfG6PD); assay: Orthogonal PfGluPho assay, direct detection of NADPH; assay type: biochemical; settings: Potency PfG6PD NADPH Kinetic
[3] = PfG6PD IC50, Table 3, necessity of styryl moiety
[4] = Potency PfG6PD Primary Assay, Table 5, Ave. ± S.E.M.
[5] = Potency PfG6PD Primary Assay, Table 6, Ave. ± S.E.M.

Sequence of hG6PD (P11413 whole entry): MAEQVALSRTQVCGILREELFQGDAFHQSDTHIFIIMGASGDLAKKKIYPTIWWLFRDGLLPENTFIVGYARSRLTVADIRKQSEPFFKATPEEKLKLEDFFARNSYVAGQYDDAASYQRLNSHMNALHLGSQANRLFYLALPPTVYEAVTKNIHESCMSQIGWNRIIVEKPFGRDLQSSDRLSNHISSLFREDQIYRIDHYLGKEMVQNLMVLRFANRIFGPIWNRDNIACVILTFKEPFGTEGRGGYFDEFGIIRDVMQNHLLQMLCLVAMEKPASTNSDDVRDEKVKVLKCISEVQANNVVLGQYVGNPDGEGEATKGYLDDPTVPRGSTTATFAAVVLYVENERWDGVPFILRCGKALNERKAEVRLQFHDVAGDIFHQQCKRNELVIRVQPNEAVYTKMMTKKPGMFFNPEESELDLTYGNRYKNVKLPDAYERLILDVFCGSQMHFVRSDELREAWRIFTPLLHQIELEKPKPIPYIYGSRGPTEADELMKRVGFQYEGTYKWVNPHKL

- PfG6PD activity (in words) (PfGluPho (PfG6PD) [1]): complete loss of activity
- IC50 (PfGluPho (PfG6PD) [1]; [3]): > 80 µM
SMILES: CCN1CCCC1CNC(=O)c1ccc2c(c1)NC(=O)CS2 (stereo not drawn) [Compound 3d]

- Decrease in potency relative to 5a (PfGluPho (PfG6PD) [1]): 3 fold
SMILES: CCN1CCCC1CNC(=O)c1ccc2c(c1)NC(=O)/C(=C/c1ccccc1C)S2 (stereo not drawn) [Compound 5c]

- Decrease in potency relative to 5a (PfGluPho (PfG6PD) [1]): 5 fold
SMILES: CCN1CCCC1CNC(=O)c1ccc2c(c1)NC(=O)/C(=C/c1ccccc1OC)S2 (stereo not drawn) [Compound 5d]

SMILES: CCN1CCCC1CNC(=O)c1ccc2c(c1)NC(=O)C(Cc1ccccc1F)S2 (stereo not drawn) [Compound 10]
- PfG6PD activity (in words) (PfGluPho (PfG6PD) [1]): complete loss of activity
- IC50 (PfGluPho (PfG6PD) [1]; [3]): > 80 µM

- Selectivity for PfGluPho over hG6PD (in words) (hG6PD): selective
- Preference for the R-enantiomer versus the S-enantiomer (PfGluPho (PfG6PD) [1]; 11 vs. 12, Table 4): 8 fold
- IC50 (P. falciparum): 2.6 µM
- Reactivity with GSH (in words) (Chemical stability): remained intact
- solubility (Aqueous solubility; 1x PBS, pH 7.4): 71 µg/mL (≈ 167 µM)
- solubility (Aqueous solubility; pION's buffer, pH 5): > 126 µg/mL
- solubility (Aqueous solubility; pION's buffer, pH 6.2): > 126 µg/mL
- solubility (Aqueous solubility; pION's buffer, pH 7.4): 29.4 µg/mL (≈ 69.1 µM)
- Type of inhibition vs. G6P (PfGluPho; G6P titration): competing with the substrate
- Type of inhibition vs. NADP+ (PfGluPho; NADP+ titration): mixed-type inhibition
SMILES: CCN1CCC[C@@H]1CNC(=O)c1ccc2c(c1)NC(=O)/C(=C/c1ccccc1F)S2 [Compound 11, (R,Z)-N-((1-ethylpyrrolidin-2-yl)methyl)-2-(2-fluorobenzylidene)-3-oxo-3,4-dihydro-2H-benzo[b][1,4]thiazine-6-carboxamide]

- PfG6PD activity (in words) (PfGluPho (PfG6PD) [1]): inactive
- IC50 (PfGluPho (PfG6PD) [1]; Potency PfG6PD Primary Assay, Table 4, Ave. ± S.E.M.): > 80 µM
SMILES: CC(C)(C)OC(=O)N1CCCC1CNC(=O)c1ccc2c(c1)NC(=O)/C(=C/c1ccccc1F)S2 (stereo not drawn) [Compound 14]

- IC50 (PfGluPho (PfG6PD) [1]; [4]): > 80 µM
- IC50 (PfGluPho (PfG6PD) [2]; Table 5): > 80 µM
SMILES: COc1ccc(/C=C2\Sc3ccc(C(=O)NCCN(C)C)cc3NC2=O)cc1 [Compound 19]

- IC50 (PfGluPho (PfG6PD) [1]; [4]): > 80 µM
SMILES: CCCN(CCC)CCNC(=O)c1ccc2c(c1)NC(=O)/C(=C/c1ccccc1)S2 [Compound 26]

- IC50 (PfGluPho (PfG6PD) [1]; [4]): > 80 µM
SMILES: CCCN(CCC)CCNC(=O)c1ccc2c(c1)NC(=O)/C(=C/c1ccc(C)cc1)S2 [Compound 27]

- IC50 (PfGluPho (PfG6PD) [2]; Table 6): > 80 µM
SMILES: COc1ccc(/C=C2\Sc3ccc(C(=O)NCCN4CCCC4)cc3NC2=O)cc1 [Compound 30]

- IC50 (PfGluPho (PfG6PD) [2]; Table 6): > 80 µM
SMILES: O=C1Nc2cc(C(=O)NCCN3CCCC3)ccc2S/C1=C\c1ccccc1Cl [Compound 31]

- IC50 (PfGluPho (PfG6PD) [1]; [5]): > 80 µM
- IC50 (PfGluPho (PfG6PD) [2]; Table 6): > 80 µM
SMILES: O=C1Nc2cc(C(=O)NCCN3CCOCC3)ccc2S/C1=C\c1ccccc1F [Compound 34]

- IC50 (PfGluPho (PfG6PD) [2]; Table 6): > 80 µM
SMILES: O=C1Nc2cc(C(=O)NCCN3CCCCCC3)ccc2S/C1=C\c1ccccc1Cl [Compound 36]

- IC50 (PfGluPho (PfG6PD) [1]; [5]): > 80 µM
SMILES: COc1cccc(/C=C2\Sc3ccc(C(=O)NCCN4CCCCCC4)cc3NC2=O)c1 [Compound 37]

- IC50 (PfGluPho (PfG6PD) [1]; [5]): > 80 µM
- IC50 (PfGluPho (PfG6PD) [2]; Table 6): > 80 µM
SMILES: COc1ccc(/C=C2\Sc3ccc(C(=O)NCCN4CCCCCC4)cc3NC2=O)cc1 [Compound 38]

- IC50 (PfGluPho (PfG6PD) [1]; [5]): > 80 µM
- IC50 (PfGluPho (PfG6PD) [2]; Table 6): > 80 µM
SMILES: O=C1Nc2cc(C(=O)NCc3ccccc3)ccc2S/C1=C\c1ccccc1F [Compound 41]

- IC50 (PfGluPho (PfG6PD) [1]; [5]): > 80 µM
SMILES: CN(C)c1ccccc1CNC(=O)c1ccc2c(c1)NC(=O)/C(=C/c1ccccc1F)S2 [Compound 42]
